Laboratory results as given in ChEMBL document CHEMBL1140733, “Comprehensive study of sansalvamide A derivatives and their structure-activity relationships against drug-resistant colon cancer cell lines” (J Med Chem, 2008).
pIC50: −log10 of the molar value. Peptide text beside a SMILES is read from it.

Key:
[1] = tested on: HCT-116; assay: Cytotoxicity against multidrug-resistant human HCT116 cells by thymidine incorporation assay; assay type: functional, cell-based
Method in brief: (§1)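 Cells (3000/well) were plated in IMDM (HCT-116), RPMI 1640 (HCT-15) or MEM (WS-1), each with L-glutamine, 10% FBS and 0.1% penicillin-streptomycin. Compounds in DMSO (1% in all wells) were added after about 6 h and left for 72 h, with 3H-thymidine pulsed for the last 16 h. Uptake was scintillation-counted against DMSO controls. IC50 came from four-concentration curves, three experiments in quadruplicate.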

[2] = tested on: HCT-15; assay: Cytotoxicity against multidrug-resistant human HCT15 cells by thymidine incorporation assay; assay type: functional, cell-based; method in brief: as §1
[3] = tested on: HCT-116; assay: Cytotoxicity against multidrug-resistant human HCT116 cells at 1 uM by thymidine incorporation assay; assay type: functional
Method in brief: (§2)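 HCT-116 cells were grown in IMDM and HCT-15 in RPMI 1640, each with L-glutamine, 10% FBS and penicillin-streptomycin, at 3000 cells/well. Compound was applied at 1 µM in 1% DMSO for 72 h total, with 3H-thymidine added for the final 16 h. Percent growth inhibition versus DMSO controls was scintillation-counted, averaging three wells in each of three assays.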

[4] = tested on: HCT-15; assay: Cytotoxicity against multidrug-resistant human HCT15 cells at 1 uM by thymidine incorporation assay; assay type: functional; method in brief: as §2

SMILES | pIC50 [1] | pIC50 [2] | inhibition at 1 µM [3] [%] | inhibition at 1 µM [4] [%]
CC(C)C[C@@H]1NC(=O)[C@H](Cc2ccccc2)NC(=O)[C@H](CC(C)C)N(C)C(=O)[C@H](C(C)C)NC(=O)[C@H](CC(C)C)NC1=O (HELM PEPTIDE1{F.L.L.V.[meL]}$PEPTIDE1,PEPTIDE1,1:R1-5:R2$$$V2.0) | < 4.30 | < 4.30 | 20 | 3
CC(C)C[C@@H]1NC(=O)[C@H](CC(C)C)NC(=O)[C@H](Cc2ccccc2)N(C)C(=O)[C@H](CC(C)C)NC(=O)[C@H](C(C)C)NC1=O (HELM PEPTIDE1{[meF].L.L.V.L}$PEPTIDE1,PEPTIDE1,1:R1-5:R2$$$V2.0) | < 4.30 | < 4.30 | 2 | 18
CC(C)C[C@@H]1NC(=O)[C@H](Cc2ccccc2)NC(=O)[C@@H](CC(C)C)N(C)C(=O)[C@H](C(C)C)NC(=O)[C@H](CC(C)C)NC1=O (HELM PEPTIDE1{F.L.L.V.[CC(C)C[C@H](C(=O)[*:2])N(C)[*:1]]}$PEPTIDE1,PEPTIDE1,1:R1-5:R2$$$V2.0) | < 4.30 | < 4.30 | 25 | 33
CC(C)C[C@@H]1NC(=O)[C@H](Cc2ccccc2)NC(=O)[C@H](CC(C)C)N(C)C(=O)[C@H](C(C)C)N(C)C(=O)[C@H](CC(C)C)NC1=O (HELM PEPTIDE1{F.L.L.[meV].[meL]}$PEPTIDE1,PEPTIDE1,1:R1-5:R2$$$V2.0) |  |  | 10 | 0
CC(C)C[C@@H]1NC(=O)[C@H](Cc2ccccc2)NC(=O)[C@H](CC(C)C)NC(=O)[C@H](C(C)C)NC(=O)[C@@H](CC(C)C)NC1=O (HELM PEPTIDE1{F.L.[dL].V.L}$PEPTIDE1,PEPTIDE1,1:R1-5:R2$$$V2.0) |  |  | 0 | 15
CC(C)C[C@@H]1NC(=O)[C@H](CC(C)C)NC(=O)[C@@H](Cc2c[nH]c3ccccc23)NC(=O)[C@H](CC(C)C)NC(=O)[C@H](C(C)C)NC1=O (HELM PEPTIDE1{L.L.V.L.[dW]}$PEPTIDE1,PEPTIDE1,1:R1-5:R2$$$V2.0) |  |  | 2 | 9
CC(C)C[C@@H]1C(=O)N[C@H](CC(C)C)C(=O)N[C@H](C(C)C)C(=O)N[C@H](CC(C)C)C(=O)N[C@H](Cc2ccccc2)C(=O)N1C (HELM PEPTIDE1{[dF].[CC(C)C[C@H](C(=O)[*:2])N(C)[*:1]].[dL].[dV].[dL]}$PEPTIDE1,PEPTIDE1,1:R1-5:R2$$$V2.0) |  |  | 42 | 28
CC(C)C[C@@H]1NC(=O)[C@@H](Cc2ccccc2)NC(=O)[C@H](C(C)C)NC(=O)[C@@H](CC(C)C)NC(=O)[C@@H](CC(C)C)NC1=O (HELM PEPTIDE1{L.[dL].[dL].V.[dF]}$PEPTIDE1,PEPTIDE1,1:R1-5:R2$$$V2.0) |  |  | 32 | 0
CC(C)C[C@@H]1NC(=O)[C@@H](Cc2ccccc2)NC(=O)[C@@H](CC(C)C)NC(=O)[C@@H](C(C)C)NC(=O)[C@H](CCCCN)NC1=O (HELM PEPTIDE1{K.[dV].[dL].[dF].L}$PEPTIDE1,PEPTIDE1,1:R1-5:R2$$$V2.0) |  |  | 2 | 17
CC(C)C[C@@H]1NC(=O)[C@H](C(C)C)N(C)C(=O)[C@H](CC(C)C)NC(=O)[C@H](CC(C)C)N(C)C(=O)[C@H](Cc2ccccc2)NC1=O (HELM PEPTIDE1{F.[meL].L.[meV].L}$PEPTIDE1,PEPTIDE1,1:R1-5:R2$$$V2.0) |  |  | 18 | 15
CC(C)C[C@@H]1NC(=O)[C@H](C(C)C)NC(=O)[C@H](CC(C)C)N(C)C(=O)[C@@H](CC(C)C)NC(=O)[C@H](Cc2ccccc2)NC1=O (HELM PEPTIDE1{F.[dL].[meL].V.L}$PEPTIDE1,PEPTIDE1,1:R1-5:R2$$$V2.0) |  |  | 23 | 30
CC(C)C[C@@H]1NC(=O)[C@H](C(C)C)NC(=O)[C@H](CC(C)C)NC(=O)[C@@H](CC(C)C)NC(=O)[C@H](Cc2ccccc2)NC1=O (HELM PEPTIDE1{F.[dL].L.V.L}$PEPTIDE1,PEPTIDE1,1:R1-5:R2$$$V2.0) |  |  | 45 | 10
CC(C)C[C@@H]1NC(=O)[C@H](Cc2ccccc2)NC(=O)[C@@H](CC(C)C)NC(=O)[C@H](C(C)C)NC(=O)[C@H](CC(C)C)NC1=O (HELM PEPTIDE1{F.L.L.V.[dL]}$PEPTIDE1,PEPTIDE1,1:R1-5:R2$$$V2.0) | < 4.30 | < 4.30 | 18 | 10
CC(C)C[C@@H]1NC(=O)[C@H](Cc2ccccc2)NC(=O)[C@H](CC(C)C)NC(=O)[C@@H](CO)NC(=O)[C@H](CC(C)C)NC1=O (HELM PEPTIDE1{F.L.L.[dS].L}$PEPTIDE1,PEPTIDE1,1:R1-5:R2$$$V2.0) |  |  | 0 | 11
